From the EternaBench riboswitch data

Tested on: MS2 coat protein
Assay: apparent Kd, MS2 coat protein; higher = weaker binding; RNA-MaP array; FMN 200 µM where present
Outline: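 On Illumina sequencing-chip clusters, designs were transcribed by stalled E. coli RNA polymerase and titrated with SNAP-549-labelled MS2 coat protein (0.7 or 1.5 nM, doubling to 3 µM), without and then with constant ligand, in 100 mM Tris-HCl pH 7.5, 80 mM KCl, 4 mM MgCl2, BSA, DTT, yeast tRNA and Tween-20. Apparent Kd is the median of filtered per-cluster curve fits to green signal normalised to red-channel RNA signal and control-cluster median Fmax.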

[1] = designed as: ON switch for flavin mononucleotide, no ligand
[2] = ligand present: flavin mononucleotide, designed as: ON switch for flavin mononucleotide
[3] = designed as: OFF switch for flavin mononucleotide, no ligand
[4] = ligand present: flavin mononucleotide, designed as: OFF switch for flavin mononucleotide

Sequence	apparent Kd [1] [nM]	apparent Kd [2] [nM]	apparent Kd [3] [nM]	apparent Kd [4] [nM]
UUUUAUAGAACAGGAUAUGUGGGCGGGUCCGACGGGAUCCACCACAUGAGGAUCACCCAUGUGACACAGAAGGGUUCCAGAAAC	474	24.2		
GCUUCUUAAUUUCAAACUUACGAUUCAGAAGGUGAAUUUUACACAUGAGGAUCACCCAUGUUACUCAAGGAUAUGAUUUGACUA	18.7	14		
GAAUAAUUGAUCCAAUUUUACAACAUGAGGAUCACCCAUGUGCAGGAUAUCGUGUGUGUUAUAUACGAGAAGGGCAAGAACUGU			381	448
CAGGAAAUAGAGGAUAUAGGAGUCGAUAGACUCCUAGAAGGCUAUACAUGAGGAUCACCCAUGUGUCCUACCUG			16.7	43
CCUCCACAUGAGGAUCACCCAUGUCAGGAUAUCGUGUGUGUUUUUUCGGUCUUUCGUGCGAGAAGGGACGUCUG			51.6	52.3
AGAACGUCAGGAUAUCCAACAACAAGUAAAUAGAGAAGAAGGGAGAAGGGACAUGAGGAUCACCCAUGUAAGAA			51.4	45.9
ACAUGAGGAUCACCCAUGUUAUGUUGGGUACUAAAUUAUUCGUAGGAUAUCGUAGCUAGUUUGUGCGAGAAGGACGCAGUUUUU			257	277
CCAUGCAUAGCGAUAUGAUCGAGAGAUCAUGUCGCUAAAUUUAGAAGGACAUGAGGAUCACCCAUGUAGGAUAUGGGAGCAUGG	11.7	8.26		
UGCUGGCGAGGAUAUGCUCGGGUUGCUUGUCGCGCGGUUGCACAUGAGGAUCACCCAUGUAGAAGGUGUCUGUG			311	438
AUAUGAUAGAUAGGAUAUACUAUGGUUGAAUAUGUAGAAGGAUCAAUAGGGAAAUGUACAUGAGGAUCACCCAUGUUAUGGAUU	32.9	31.3		
CUCCUCCUGGUCAGGAUAUGAGCUUUAUCGGAUAUUCAGAAGGGACAUGAGGAUCACCCAUGUAACGUCGCUGG			14.8	17.2
AAGCCACAUGAGGAUCACCCAUGUCAGGAUAUCUCGAAAAGCAUAGAAAUAUGCGAAGAGAGAAGGGACUACUC			43.1	67.7
ACAUGAGGAUCACCCAUGUAUACAUAGGAUAUUGGUGAUCAGGCAUGUUUUACAGGAUAUGUCUGCGAGAAGGAUGCAAGUUGU	633	346		
GCCAGUUAUGUAGGAUAUGCGCAGCGAGCCUGAGCAGAAGGACAUGAGGAUCACCCAUGUGUUGCGGUUUGAGUACUAAUCGCU			24.3	134
AAGUCGAGCGUGAGGAUAUCGUUCGAACGACAGAACGAGAAGGCACAUGAGGAUCACCCAUGUGAUUAAGUUCA			15.8	18.6
UUUAUUAACAAGAAGGCAUACAUGAGGAUCACCCAUGUUCUACAUGGAUAAUGAGGAUAUUGCUAAUACAUGAGGAUCACCCAU			50.6	53
GACGCUGACCGAGGAUAUACAAUAAAACAACAAACACCUCGUGUCAGAACAUGAGGAUCACCCAUGUAGAAGGCGGCAGGUCUA			48.6	127
GCAUGUUAUGUCAGGAUAUACCUAUGGAUACAUAGGUAGAAGGGACAUGAGGAUCACCCAUGUCCUAAUCAUGC			13.4	16.7
GUAUCAUAUGAGAAGGCGAUCAUGAAACAUGAUCGAGGAUAUCAUGAAAACAUGAGGAUCACCCAUGUAUGGGUAUUAAGGUAC	65.6	41.7		
UUCGUGUAAGGAUAUACGACUCAUCCCAAUGGGACGAGCACGUAGAAGGUACAUGAGGAUCACCCAUGUGCUCC			27.1	155
AGUAGAUCAGGAUAUACGUGAAAGGUCAAAGUGUCACUACUACAUGAGGAUCACCCAUGUAGAAGGGAUCUACA			16.4	29.3
UUGGACGUCGUAGGAUAUGUAGGAUAUUCCUACAUGAGGAUCACCCAUGUUGACAUGGAAGAAGUACAGAAGGACGAUGUCCAU	15.9	4.5		
GGAGCUCCUGACAUGAGGAUCACCCAUGUUCACUUAUUAACUCAGGAUAUCGUCUCGAAACGAGACGAGAAGGGAGAUGCUCCU	8.36	6.76		
UCGACCGGCGCCGGUCGAACAUGAGGAUCACCCAUGUACUCCAGAAGGCCGCCCAAGAACGGAGUGGAGGAUAUGGAGGUUCUC	77.1	22.3		

Sequence	apparent Kd [1] [nM]	apparent Kd [2] [nM]	apparent Kd [3] [nM]	apparent Kd [4] [nM]
GCCAUCGCAUGAGGAUAUGCUCCCGUUUCGGGAGCAGAAGGCAUGCCAUAAGACAUGAGGAUCACCCAUGUAGUUAAGAUGGCA	5.71	5.75		
GUGCCUUAUGAGAAGGCGAUCAUGAAACAUGAUCGAGGAUAUCAUGUAAACAUGAGGAUCACCCAUGUAUGGGUAUUAUGGUAC	547	55.5		
CCUAAGAAAGGAUAUACACCGGUGGGCCGCUGAAUUCAGCAACAUGAGGAUCACCCAUGUAGAAGGUUUAUGGG			75.2	270
AGAGACCUCACAGGAUAUGCUGGACUUUGUCCAGCAGAAGGGUGAAAACAUGAGGAUCACCCAUGUAUGGUCUCCAAAUUUAAC	187	12.7		
AAAUAAAUGACUAAGGAUAUAUCAGAGAAAACAUGAGGAUCACCCAUGUAAUAAUAAAAAGGGUGAUAGAAGGUAGUCAACAAACA	222	44.5		
AAAUGCUGAGGAUAUACAUGAGGAUCACCCAUGUACUAAACUCGCAAGGGCAUCCGGUGUAGAAGGCAGCCUCA			17.3	39.7
GUGUACAGAGGAUAUACUCGAAUCUAGCGAAGCUAGGUUUGACAUGAGGAUCACCCAUGUAGAAGGCUGUACAC			14.6	18.9
UUAAUUAAUUAAUUCCAGUUUACAUGAGGAUCACCCAUGUAUAAGGAUAUGCAGUGGAAUACACUGCAGAAGGUAUACAUCUGG			18.4	35.8
CCGGAGACGGGUAGCCUGACAUGAGGAUCACCCAUGUGAUCCAAGGAUAUGGAUCCUAAUUGGAUCCAGAAGGUGGUUGGCUAC	376	371		
CAUAACUUUUCUCAUGUAAACAUGAGGAUCACCCAUGUAAUGAGAAGGAGGAGGCAGAGAGAAUCCUAGGAUAUCAGAAUUGUU			6.77	6.43
CUCAUUAGUCAGGAUAUCGUGUGGGUAAUUGUACGAGAAGGGACGACAUGAGGAUCACCCAUGUGGUCUUUGAG			71	317
GUAUGUAACAAGGAUAUGCCCUCGAUACGAUUUGCAGAAGGUGUUACAUGAGGAUCACCCAUGUGGCCUUGCAU			19.4	74.9
GCAGCUUAUGCAGGAUAUCAGCACGUGUAGUGCUGAGAAGGGCACAUGAGGAUCACCCAUGUGAUCAAUUAAUAUAAAUGCUGC			12.8	48.5
GGUACGUCCACAGGAUAUGCGAAACAAGAAACCGCAGAAGGGUGAGGCGUCAGGACCCUGGACAUGAGGAUCACCCAUGUGCGU	113	15.4		
GCGCACUAAGUGAGGAUAUCGAUUUCUUUAAGGAUCGAGAAGGCACAUGAGGAUCACCCAUGUUUGACGUGCGC			16.9	14.5
CCGGAAACGGGUAGCUGACAUGAGGAUCACCCAUGUGUUACACAGGAUAUGGAUCCUAAUUGGAUCCAGAAGGGUGUCAGCUAC	220	36.5		
GCUGCAUAGGCAGGAUAUGCAAACAUGAGAUGAAAAUACAUCUCAUGUACAUGAGGAUCACCCAUGUAGAAGGGCCUGUGCAGU			14.9	15.5
CUACGCUAGGAGAAGGGCUAGAGUGUGAUAUAUUUGCCCGCGAGCACAUGAGGAUCACCCAUGUAGCAGGAUAUCCAAGCCGGU			7.59	16.8
GCCAUCGCAUGAGGAUAUGGCACCGUUUCGGUGCCAGAAGGCAUGUCUCUUGACAUGAGGAUCACCCAUGUAGUUAAGAUGGCA	779	52		
AAUUUAAGAUGAGGAUAUUGACAUGAGGAUCACCCAUGUAUUUGGGAAUGUUUACUGAAUUCUUACAAGAAGGUAUACGAACUU			185	138
UUAUUUAGGUAGGAUAUCGAUAUCAAUCCCUAUCGAGAAGGGUCUACAUGAGGAUCACCCAUGUUAGCAUGUUU			21.2	19.2
AGAAACUACGAGAAGGACAUGUGGUCCUUCAGUUACAUGAGGAUCACCCAUGUAGGAUAUCGUAGUUUCAGGAUCGUGAGAUCG			40.4	20.4
GUAGAGUAAGGAUAUGCAGAAUAGGAUAGAAUGGAUAGAAUGCAGAAGGUACAUGAGGAUCACCCAUGUAAUGU			19.8	21.6
AUGGGACAUGAGGAUCACCCAUGUCAGGAUAUUUAGUCGCUGCGGAAAUGUGUUGGUUGGAGAAGGGACAUCAU			38.3	35.1
